This is an account of results in ChEMBL document CHEMBL3351822, “Spongiapyridine and related spongians isolated from an Indonesian Spongia sp” (J Nat Prod, 2014).

Active and inactive are the calls of the source. The rule behind the calls is not given here.

In test [1] the target is Beta-secretase 1 (Homo sapiens) (UniProt P56817). As to the kind of experiment: Inhibition of BACE1 (unknown origin) assessed as proteolytic cleavage of amyloid precursor protein after 16 hrs at < 100 uM by chemiluminescence assay.
Test [2] addresses T1, Nitric oxide synthase, inducible (Mus musculus) (UniProt P29477).
T1 sequence (whole entry): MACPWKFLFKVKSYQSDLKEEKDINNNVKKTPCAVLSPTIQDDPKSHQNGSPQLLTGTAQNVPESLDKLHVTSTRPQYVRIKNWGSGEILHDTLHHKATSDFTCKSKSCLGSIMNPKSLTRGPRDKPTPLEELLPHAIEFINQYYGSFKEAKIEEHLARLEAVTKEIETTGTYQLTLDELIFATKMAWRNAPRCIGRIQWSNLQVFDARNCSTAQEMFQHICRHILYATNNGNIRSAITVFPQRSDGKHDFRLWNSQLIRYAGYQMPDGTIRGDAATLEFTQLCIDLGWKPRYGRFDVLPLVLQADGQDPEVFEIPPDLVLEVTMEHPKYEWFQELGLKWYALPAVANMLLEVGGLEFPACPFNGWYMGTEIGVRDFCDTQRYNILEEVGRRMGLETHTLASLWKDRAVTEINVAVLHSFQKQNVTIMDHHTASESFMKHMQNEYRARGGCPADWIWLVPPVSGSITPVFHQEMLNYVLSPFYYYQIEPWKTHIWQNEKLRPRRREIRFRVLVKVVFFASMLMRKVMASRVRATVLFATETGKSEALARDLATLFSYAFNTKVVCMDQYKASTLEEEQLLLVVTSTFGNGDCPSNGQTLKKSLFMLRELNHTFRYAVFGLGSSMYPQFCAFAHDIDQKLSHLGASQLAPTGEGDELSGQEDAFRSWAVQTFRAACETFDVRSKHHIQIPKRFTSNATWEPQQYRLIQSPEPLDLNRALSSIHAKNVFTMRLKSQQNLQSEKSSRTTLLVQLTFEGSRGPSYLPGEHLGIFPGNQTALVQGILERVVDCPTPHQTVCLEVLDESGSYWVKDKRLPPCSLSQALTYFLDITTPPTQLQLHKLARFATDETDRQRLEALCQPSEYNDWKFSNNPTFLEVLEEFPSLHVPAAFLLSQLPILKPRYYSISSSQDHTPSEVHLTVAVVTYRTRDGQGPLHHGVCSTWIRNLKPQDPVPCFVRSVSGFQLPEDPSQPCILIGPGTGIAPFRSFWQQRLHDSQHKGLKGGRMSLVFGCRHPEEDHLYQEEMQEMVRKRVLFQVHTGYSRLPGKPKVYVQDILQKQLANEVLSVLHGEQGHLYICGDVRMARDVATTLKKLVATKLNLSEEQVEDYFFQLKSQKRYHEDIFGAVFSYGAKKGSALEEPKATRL
Put plainly: Inhibition of LPS-induced iNOS activity in mouse RAW264.7 cells after 24 hrs. The format is cell-based.

For test [3], the target named is T2, Aromatase (Homo sapiens, UniProt P11511).
T2 sequence (P11511 whole entry): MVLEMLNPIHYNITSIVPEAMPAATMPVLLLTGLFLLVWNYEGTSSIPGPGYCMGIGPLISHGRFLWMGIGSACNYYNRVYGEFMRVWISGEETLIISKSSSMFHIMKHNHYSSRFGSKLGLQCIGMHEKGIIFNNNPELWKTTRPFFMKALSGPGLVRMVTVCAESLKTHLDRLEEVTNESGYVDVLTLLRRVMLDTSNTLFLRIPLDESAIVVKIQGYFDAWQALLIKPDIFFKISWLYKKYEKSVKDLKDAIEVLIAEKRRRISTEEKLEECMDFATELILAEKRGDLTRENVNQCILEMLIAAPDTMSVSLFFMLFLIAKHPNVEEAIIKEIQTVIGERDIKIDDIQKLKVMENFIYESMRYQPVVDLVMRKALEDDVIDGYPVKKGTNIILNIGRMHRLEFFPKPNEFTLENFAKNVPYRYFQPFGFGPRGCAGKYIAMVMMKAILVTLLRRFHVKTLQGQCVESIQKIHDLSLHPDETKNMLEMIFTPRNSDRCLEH
Put plainly: Inhibition of aromatase (unknown origin) using dibenzylfluorescein substrate at 50 uM after 24 hrs by fluorescence assay.

Test [4] has as its target Nuclear factor NF-kappa-B complex (Homo sapiens) (UniProt Q00653+P19838+Q04206). Put plainly: Inhibition of TNF-alpha-induced NF-kappaB activity in HEK293 cells after 6 hrs by luciferase reporter gene assay. The format is cell-based. For orientation: Reporter assays use an easily measured gene product as a stand-in for the process of interest.
Test [5] has as its target NAD(P)H dehydrogenase [quinone] 1 (Mus musculus) (UniProt Q64669). Put plainly: Induction of quinone reductase 1 in mouse Hepa-1c1c7 cells after 48 hrs by MTT assay. The class given is cell-based. In short, it runs like this: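 QR1 induction measured in cultured murine Hepa 1c1c7 hepatoma cells. Potency is expressed as the CD value, the test-compound concentration needed to double QR1 enzymatic activity.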

Test [6] has as its target T2, Aromatase. Put plainly: Inhibition of aromatase (unknown origin) using dibenzylfluorescein substrate after 24 hrs by fluorescence assay.

Sequence of Beta-secretase 1 (Homo sapiens) (P56817 whole entry): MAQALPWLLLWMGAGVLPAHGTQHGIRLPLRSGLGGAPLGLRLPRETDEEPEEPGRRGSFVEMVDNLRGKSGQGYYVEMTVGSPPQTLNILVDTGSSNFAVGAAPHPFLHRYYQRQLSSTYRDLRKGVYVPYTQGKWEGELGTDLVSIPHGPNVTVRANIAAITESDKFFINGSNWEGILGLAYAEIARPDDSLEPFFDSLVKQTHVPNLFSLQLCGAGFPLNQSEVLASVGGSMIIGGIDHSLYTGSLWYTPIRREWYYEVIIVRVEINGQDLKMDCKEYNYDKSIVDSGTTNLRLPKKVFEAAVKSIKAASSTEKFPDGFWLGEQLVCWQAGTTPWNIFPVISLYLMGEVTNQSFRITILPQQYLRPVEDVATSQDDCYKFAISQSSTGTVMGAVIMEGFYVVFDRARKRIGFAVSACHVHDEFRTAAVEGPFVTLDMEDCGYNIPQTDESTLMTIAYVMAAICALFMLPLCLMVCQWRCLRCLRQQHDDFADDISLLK
Sequence of Nuclear factor NF-kappa-B complex (Homo sapiens) (P19838 whole entry, looked up): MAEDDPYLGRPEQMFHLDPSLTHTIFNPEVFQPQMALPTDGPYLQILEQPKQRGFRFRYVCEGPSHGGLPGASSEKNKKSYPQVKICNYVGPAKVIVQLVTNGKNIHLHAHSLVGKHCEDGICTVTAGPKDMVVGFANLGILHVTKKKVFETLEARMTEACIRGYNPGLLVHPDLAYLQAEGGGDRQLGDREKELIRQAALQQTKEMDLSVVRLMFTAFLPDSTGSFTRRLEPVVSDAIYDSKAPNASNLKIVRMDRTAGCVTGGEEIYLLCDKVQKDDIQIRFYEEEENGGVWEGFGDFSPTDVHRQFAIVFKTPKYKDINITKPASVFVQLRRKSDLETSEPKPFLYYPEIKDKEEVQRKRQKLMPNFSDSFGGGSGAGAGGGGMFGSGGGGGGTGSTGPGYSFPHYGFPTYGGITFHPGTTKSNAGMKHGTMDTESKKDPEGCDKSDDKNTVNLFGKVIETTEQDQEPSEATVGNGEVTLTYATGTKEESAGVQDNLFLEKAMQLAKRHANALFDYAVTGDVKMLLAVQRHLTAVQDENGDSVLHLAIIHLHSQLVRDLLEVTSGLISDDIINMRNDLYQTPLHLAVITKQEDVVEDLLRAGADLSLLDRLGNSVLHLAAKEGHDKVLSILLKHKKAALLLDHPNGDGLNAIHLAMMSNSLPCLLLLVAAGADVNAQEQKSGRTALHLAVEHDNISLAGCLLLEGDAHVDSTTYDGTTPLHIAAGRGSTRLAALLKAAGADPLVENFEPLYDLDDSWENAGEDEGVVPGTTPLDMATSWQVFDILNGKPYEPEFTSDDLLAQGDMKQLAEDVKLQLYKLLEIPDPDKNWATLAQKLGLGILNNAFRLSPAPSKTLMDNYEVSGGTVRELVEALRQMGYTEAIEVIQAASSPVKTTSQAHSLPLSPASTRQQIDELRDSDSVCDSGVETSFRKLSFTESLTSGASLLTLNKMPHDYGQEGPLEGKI
Sequence of Nuclear factor NF-kappa-B complex (Homo sapiens) (Q00653 whole entry, looked up): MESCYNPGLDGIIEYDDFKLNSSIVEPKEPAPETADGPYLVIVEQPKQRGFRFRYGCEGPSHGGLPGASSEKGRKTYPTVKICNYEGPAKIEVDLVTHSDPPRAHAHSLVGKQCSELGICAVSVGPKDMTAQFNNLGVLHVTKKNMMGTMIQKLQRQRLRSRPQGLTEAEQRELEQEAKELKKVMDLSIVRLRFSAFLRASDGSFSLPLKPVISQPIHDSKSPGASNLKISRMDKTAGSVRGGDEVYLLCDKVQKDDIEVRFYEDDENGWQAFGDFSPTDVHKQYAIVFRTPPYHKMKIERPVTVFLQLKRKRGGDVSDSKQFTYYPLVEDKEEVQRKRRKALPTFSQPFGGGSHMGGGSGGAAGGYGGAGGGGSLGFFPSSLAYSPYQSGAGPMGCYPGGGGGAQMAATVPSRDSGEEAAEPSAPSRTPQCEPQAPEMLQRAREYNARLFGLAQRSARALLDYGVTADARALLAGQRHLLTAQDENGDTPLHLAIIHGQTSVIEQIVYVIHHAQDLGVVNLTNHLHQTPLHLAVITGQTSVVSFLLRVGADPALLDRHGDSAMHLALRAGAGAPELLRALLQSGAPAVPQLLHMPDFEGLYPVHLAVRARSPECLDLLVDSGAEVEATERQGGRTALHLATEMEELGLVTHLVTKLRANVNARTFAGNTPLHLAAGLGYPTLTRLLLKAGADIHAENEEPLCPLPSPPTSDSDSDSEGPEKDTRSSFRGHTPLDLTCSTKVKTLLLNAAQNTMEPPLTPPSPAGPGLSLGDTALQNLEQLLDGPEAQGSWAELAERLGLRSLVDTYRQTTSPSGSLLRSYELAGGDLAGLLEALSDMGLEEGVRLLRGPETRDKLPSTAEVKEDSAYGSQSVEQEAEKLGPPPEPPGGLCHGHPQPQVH
Sequence of Nuclear factor NF-kappa-B complex (Homo sapiens) (Q04206 whole entry, looked up): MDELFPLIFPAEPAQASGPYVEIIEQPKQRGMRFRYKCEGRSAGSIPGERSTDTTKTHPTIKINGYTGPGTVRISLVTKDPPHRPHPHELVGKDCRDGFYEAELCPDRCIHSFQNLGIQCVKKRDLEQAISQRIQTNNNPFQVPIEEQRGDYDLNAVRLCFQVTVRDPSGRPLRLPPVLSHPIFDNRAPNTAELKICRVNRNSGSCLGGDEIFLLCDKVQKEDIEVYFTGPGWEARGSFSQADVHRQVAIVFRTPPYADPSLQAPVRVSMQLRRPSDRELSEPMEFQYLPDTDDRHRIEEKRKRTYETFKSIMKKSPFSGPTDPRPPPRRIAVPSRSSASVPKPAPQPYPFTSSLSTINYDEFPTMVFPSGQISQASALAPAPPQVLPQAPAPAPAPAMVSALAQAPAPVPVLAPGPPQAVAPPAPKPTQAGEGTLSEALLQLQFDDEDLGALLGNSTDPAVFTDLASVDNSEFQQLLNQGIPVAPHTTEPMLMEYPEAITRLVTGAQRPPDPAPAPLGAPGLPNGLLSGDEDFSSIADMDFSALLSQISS
Sequence of NAD(P)H dehydrogenase [quinone] 1 (Mus musculus) (Q64669 whole entry): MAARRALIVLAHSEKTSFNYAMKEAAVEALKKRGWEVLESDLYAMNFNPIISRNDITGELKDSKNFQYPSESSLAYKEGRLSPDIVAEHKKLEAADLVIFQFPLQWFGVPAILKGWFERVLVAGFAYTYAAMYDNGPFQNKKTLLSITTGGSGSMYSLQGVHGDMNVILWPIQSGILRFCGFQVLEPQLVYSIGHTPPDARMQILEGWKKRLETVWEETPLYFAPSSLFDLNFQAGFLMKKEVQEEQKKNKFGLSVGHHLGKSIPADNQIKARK

In the case of `CC1=C(O)C(=O)C[C@@]2(C)[C@H]1CC[C@@]1(CO)c3cocc3CC[C@@H]12`, the inhibition result in test [1] and in test [2] was “inactive” in each case. The compound also showed an inhibition at 50 µM on Aromatase [3] of less than 50%. In test [4], this compound displayed an ED50 greater than 50 µM.

Consider `CC1=C(O)C(=O)C[C@]2(C)[C@H]3CCc4cocc4[C@]3(CO)CCC12O` (some centres not stated), for which the CD in test [5] turned out to be 11.2 µM. On Aromatase [6], this compound displayed an IC50 of 34.4 µM. Also, the inhibition result in test [1] and in test [2] was “inactive” each time. This compound also registered an ED50 in test [4] greater than 50 µM.

Take `C[C@]12CC(=O)OC[C@@](C)(C(=O)O)[C@@H]1CC[C@@]1(CO)c3cocc3CC[C@@H]12`: the inhibition entry in test [1] and in test [2] was “inactive” each time. Moreover, the inhibition at 50 µM against Aromatase [3] is less than 50%. Further, the ED50 in test [4] was greater than 50 µM.

On to `CC1=C(O)C(=O)C[C@@]2(C)[C@H]1CC[C@@]1(CO)c3cnccc3C(=O)C[C@@H]12`, for which the inhibition entry in test [1] and in test [2] was “inactive” each time. This compound also returned an inhibition at 50 µM on Aromatase [3] of less than 50%. In addition, the ED50 in test [4] was greater than 50 µM.

One may read the inhibition as the share of the control response that was lost under treatment. As usually defined, the IC50 is the midpoint of a concentration-inhibition curve. A higher IC50 goes with weaker potency in that assay.
